Activity calls are given as the source filed them. The rule behind the calls is not given here.
Columns and labels:
Saccharomyces cerevisiae = assay: Anti-prion activity against [URE3] protein in Saccharomyces cerevisiae SB34 at 100 uM measured after 24 hrs by fluorimetry analysis
Method in brief: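 Whole-cell yeast assay for curing of the [URE3] prion at a single concentration of 100 μM, scored as yes/no curing. Guanabenz was run as the positive control.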

[1] = Anti-prion activity against [PSI+] protein in Saccharomyces cerevisiae STRg6 measured after 24 hrs by fluorimetry analysis
Method in brief: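 Whole-cell yeast assay for curing of the [PSI+] prion, which depends on compound uptake across the cell membrane. EC50 (μM) reported ± SE. Guanabenz was run as the positive control.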

SMILES | Activity (Saccharomyces cerevisiae) | EC50 [1] [µM]
COC1=C(c2cc(Br)c(O)c(Br)c2)[C@H](Cc2cc(Br)c(OC)c(Br)c2)OC1=O | Active | 67
COc1ccc(C[C@H](O)C(=O)c2cc(Br)c(O)c(Br)c2)cc1Br | Active | 29
COc1ccc(C[C@@H]2OC(=O)C(O)=C2c2cc(Br)c(O)c(Br)c2)cc1Br | Active | 23
COc1c(Br)cc(C[C@@H]2OC(=O)C(O)=C2c2cc(Br)c(O)c(Br)c2)cc1Br | Active | 34
COC1=C(c2cc(Br)c(O)c(Br)c2)[C@H](Cc2ccc(OC)c(Br)c2)OC1=O | Active | 65
N=C(N)N/N=C/c1c(Cl)cccc1Cl [GUANABENZ] | Active | 26
COc1c(Br)cc(C[C@H](O)C(=O)c2cc(Br)c(O)c(Br)c2)cc1Br | Active | 33
